Data taken from ChEMBL document CHEMBL5674882, “Benzolactam-related compounds promote apoptosis of HIV-infected human cells via protein kinase C-induced HIV latency reversal” (J Biol Chem, 2019).
Active and inactive are the calls of the source. No cut-off for these calls is given here.

What was measured:
[1] = Induction of apoptosis in human CEM A3.01 cells assessed as caspase-3 activation at 1 uM incubated for 24 hrs by flow cytometry; type: functional
How it was run: (§1)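 Cells fixed in 1% paraformaldehyde, permeabilized, stained 30 min on ice with anti-active caspase-3 mAb, and analysed by flow cytometry. Three independent experiments.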

[2] = Toxicity in human A3.01 cells assessed as reduction in cell viability after 48 hrs by WST8 assay; type: cell-based
How it was run: (§2)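 Parental, uninfected lines (A3.01 for ACH-2, U937 for U1) at 5 × 10^5 cells/ml cultured with or without drug. Viable cells read at 48 h (day 2) and expressed as % of untreated control. CC50 taken as the concentration lowering viability by 50%.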

[3] = target: Protein kinase C (PKC); assay: Activation of PKC in human ACH-2 cells infected with latent HIV-1 assessed as reversal of HIV-1 latency by measuring increase in p24 antigen level incubated for 48 hrs by chemiluminescent enzyme immunoassay; type: cell-based; conditions: ach-2 cell line
[4] = target: T1, Protein kinase C (PKC) (Homo sapiens) (UniProt O94806+P41743+P17252+P05129+Q05655+P05771+Q05513+Q02156+P24723+Q15139+Q04759); assay: Activation of PKC in human J-Lat 6.3 cells infected with latent HIV-1 assessed as reversal of HIV-1 latency by measuring increase of GFP-positive cells at 10 uM in presence of PKC alpha/beta/gamma inhibitor GF109203X incubated for 24 hrs by flow cytometry; type: cell-based
How it was run: (§3)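 J-Lat 6.3 cells pretreated 3 h with a PKC inhibitor: Gö 6983 1 µM, Gö 6976 1 µM, GF 109203X 1 µM, PKCθ/δ inhibitor 10 µM, or Rottlerin 1 µM. Then exposed to 10 µM compound for 24 h; GFP-positive cells counted by flow cytometry. Mean ± S.D.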

[5] = system: U1; assay: Induction of apoptosis in human U1 cells at 1 uM incubated for 48 hrs by propidium iodide/annexin-V staining based flow cytometry (reference value: 3.16%); type: functional
[6] = target: Protein kinase C (PKC); assay: Activation of PKC in human U1 cells infected with latent HIV-1 assessed as reversal of HIV-1 latency by measuring increase in p24 antigen level incubated for 48 hrs by chemiluminescent enzyme immunoassay; type: cell-based
[7] = system: J-Lat 6.3; assay: Induction of apoptosis in human J-Lat 6.3 cells assessed as caspase-3 activation at 1 uM incubated for 24 hrs by flow cytometry; type: functional; how it was run: as §1
[8] = target: T1, Protein kinase C (PKC) (Homo sapiens); assay: Activation of PKC in human J-Lat 6.3 cells infected with latent HIV-1 assessed as reversal of HIV-1 latency by measuring increase of GFP-positive cells at 10 uM in presence of pan-PKC inhibitor Go-6983 incubated for 24 hrs by flow cytometry; type: cell-based; how it was run: as §3
[9] = target: T1, Protein kinase C (PKC) (Homo sapiens); assay: Activation of PKC in human J-Lat 6.3 cells infected with latent HIV-1 assessed as reversal of HIV-1 latency by measuring increase of GFP-positive cells at 10 uM in presence of PKC delta inhibitor Rottlerin incubated for 24 hrs by flow cytometry; type: cell-based; how it was run: as §3
[10] = system: U1; assay: Induction of apoptosis in human U1 cells assessed as caspase-3 activation at 1 uM incubated for 24 hrs by flow cytometry (reference value: 1.86%); type: functional; how it was run: as §1
[11] = system: U1; assay: Induction of apoptosis in human U1 cells assessed as caspase-3 activation at 1 uM incubated for 24 hrs by flow cytometry; type: functional; how it was run: as §1
[12] = system: ACH-2 cell line; assay: Induction of apoptosis in human ACH-2 cells at 1 uM after 48 hrs by PI/annexin-V staining based flow cytometry; type: functional
[13] = system: J-Lat 6.3 (Homo sapiens); assay: Induction of apoptosis in human J-Lat 6.3 cells at 1 uM incubated for 48 hrs after pre-incubated for 2 hrs with 20 uM caspase inhibitor Q-VD-Oph by propidium iodide/annexin-V staining based flow cytometry
[14] = system: U1; assay: Induction of apoptosis in human U1 cells at 1 uM after 48 hrs by PI/annexin-V staining based flow cytometry; type: functional
[15] = system: J-Lat 6.3; assay: Induction of apoptosis in human J-Lat 6.3 cells assessed as caspase-3 activation at 1 uM incubated for 24 hrs by flow cytometry (reference value: 2.43%); type: functional; how it was run: as §1
[16] = system: U-937; assay: Induction of apoptosis in human U-937 cells assessed as caspase-3 activation at 1 uM incubated for 24 hrs by flow cytometry; type: functional; how it was run: as §1
[17] = Toxicity in human PBMC assessed as reduction in cell viability after 5 days by WST8 assay; type: cell-based; conditions: time 5 day
How it was run: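 PBMC from a healthy donor exposed to drug, with viability determined at day 5. CC50 is the concentration reducing viability by 50%.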

[18] = system: Jurkat; assay: Induction of apoptosis in human Jurkat cells assessed as caspase-3 activation at 1 uM incubated for 24 hrs by flow cytometry; type: functional; how it was run: as §1
[19] = target: T1, Protein kinase C (PKC) (Homo sapiens); assay: Activation of PKC in human ACH-2 cells infected with latent HIV-1 assessed as reversal of HIV-1 latency by measuring increase in p24 antigen level at 1 to 10000 nM incubated for 48 hrs by chemiluminescent enzyme immunoassay; type: cell-based; conditions: ACH-2 cell line, filed as activator, dose 1-10000 nM
How it was run: (§4)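 ACH-2 or U1 cells (5 × 10^5 cells/ml) incubated 48 h with graded drug concentrations. Supernatant p24 antigen measured by automated chemiluminescent immunoassay. EC50 calculated taking the maximum response with excess PMA as 100%. Means ± S.D. of three independent experiments.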

[20] = system: ACH-2 cell line; assay: Induction of apoptosis in human ACH-2 cells assessed as caspase-3 activation at 1 uM incubated for 24 hrs by flow cytometry; type: functional; how it was run: as §1
[21] = target: T1, Protein kinase C (PKC) (Homo sapiens); assay: Activation of PKC in human U1 cells infected with latent HIV-1 assessed as reversal of HIV-1 latency by measuring increase in p24 antigen level at 1 to 10000 nM incubated for 48 hrs by chemiluminescent enzyme immunoassay; type: cell-based; conditions: filed as activator, dose 1-10000 nM; how it was run: as §4
[22] = system: ACH-2 cell line; assay: Induction of apoptosis in human ACH-2 cells at 1 uM incubated for 48 hrs after pre-incubated for 2 hrs with 20 uM caspase inhibitor Q-VD-Oph by propidium iodide/annexin-V staining based flow cytometry; type: functional, cell-based
How it was run: (§5)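 ACH-2 or U1 cells pretreated 2 h with 20 µM pan-caspase inhibitor Q-VD-Oph, then exposed to 1 µM compound for 48 h. Annexin-V/PI staining by flow cytometry; apoptotic proportions compared with and without Q-VD-Oph. Mean ± S.D.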

[23] = Toxicity in human U-937 cells assessed as reduction in cell viability after 48 hrs by WST8 assay; type: cell-based; how it was run: as §2
[24] = target: T1, Protein kinase C (PKC) (Homo sapiens); assay: Activation of PKC in human J-Lat 6.3 cells infected with latent HIV-1 assessed as reversal of HIV-1 latency by measuring increase of GFP-positive cells at 10 uM in presence of PKC alpha/beta inhibitor Go-6976 incubated for 24 hrs by flow cytometry; type: cell-based; how it was run: as §3
[25] = system: J-Lat 6.3; assay: Induction of apoptosis in human J-Lat 6.3 cells at 1 uM incubated for 48 hrs by propidium iodide/annexin-V staining based flow cytometry (reference value: 3.16%); type: functional
[26] = system: U1; assay: Induction of apoptosis in human U1 cells at 1 uM incubated for 48 hrs after pre-incubated for 2 hrs with 20 uM caspase inhibitor Q-VD-Oph by propidium iodide/annexin-V staining based flow cytometry; type: functional, cell-based; how it was run: as §5
[27] = system: ACH-2 cell line; assay: Induction of apoptosis in human ACH-2 cells at 1 uM incubated for 48 hrs by propidium iodide/annexin-V staining based flow cytometry (reference value: 3.16%); type: functional
[28] = target: T1, Protein kinase C (PKC) (Homo sapiens); assay: Activation of PKC in human J-Lat 6.3 cells infected with latent HIV-1 assessed as reversal of HIV-1 latency by measuring increase of GFP-positive cells at 10 uM in presence of PKC theta/delta/epsilon/eta inhibitor PKCtheta/delta inhibitor incubated for 24 hrs by flow cytometry; type: cell-based; how it was run: as §3
[29] = system: ACH-2 cell line; assay: Induction of apoptosis in human ACH-2 cells assessed as cleaved-PARP level at 1 uM incubated for 24 hrs by flow cytometry (reference value: 1.64%); type: functional
How it was run: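 Cells fixed, permeabilized, stained on ice with anti-cleaved PARP (Asp-214) mAb; % cleaved-PARP cells by flow cytometry. Means ± S.D. of three independent experiments.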

[30] = Toxicity in human CD4+ T-cells assessed as increase in ratio of CD69+ cells incubated for 24 hrs by flow cytometry; type: cell-based; conditions: cd4+ t cell
How it was run: (§6)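 Primary CD4+ T-cells from healthy donors treated with drug for 24 h. Cells stained with anti-CD25 and anti-CD69 antibodies (plus CD3, CD4, HLA-DR) for 30 min on ice, then marker-positive proportions quantified by flow cytometry.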

[31] = Toxicity in human CD4+ T-cells assessed as increase in ratio of CD25+ cells incubated for 24 hrs by flow cytometry; type: cell-based; conditions: cd4+ t cell; how it was run: as §6
[32] = target: T1, Protein kinase C (PKC) (Homo sapiens); assay: Activation of PKC in CCL19-induced human CD4+ T-cells infected with latent HIV-1 assessed as reversal of HIV-1 latency by measuring increase in p24 antigen level at 2 uM incubated for 48 hrs in presence of 100 nM PMA by chemiluminescent enzyme immunoassay; type: cell-based; conditions: CD4+ T cell, filed as activator

SMILES	Activity [1]	CC50 at 48 h [2]	Activity [5]	Activity [7]	Activity [10]	Activity [11]	Activity [12]	Activity [13]	Activity [14]	Activity [15]	Activity [16]	CC50 at 120 h [17]	Activity [18]	Activity [20]	Activity [22]	CC50 at 48 h [23]	Activity [25]	Activity [26]	Activity [27]	Activity [29]	further results
CCCCCCCCCCc1ccc2c(c1)N(C)[C@H](C(C)C)C(=O)N[C@H](CO)C2	1.26%	17.8 µM	5.9%	2.25%	4.66%	8.42%	20.4%	inactive	6.1%	4.35%	0.127%	18.9 µM	0.587%	11.5%	inactive	39.2 µM	7.95%	inactive	18.2%	10%	EC50 [3]: 0.43 µM; Activity [4]: inactive; EC50 [6]: 2.33 µM; Activity [8]: inactive; Activity [9]: inactive; Activity [19]: Active; Activity [21]: Active; Activity [24]: inactive; Activity [28]: inactive
CC(C)[C@H]1C(=O)N[C@H](CO)Cc2c[nH]c3cccc(c23)N1C [INDOLACTUM]	2.69%	> 100 µM	17.7%	14.1%	7.82%	30.5%	47.1%	inactive	18%	22.2%	0.584%	> 100 µM	1.72%	24.2%	inactive	> 100 µM	15.7%	inactive	45.1%	24.2%	EC50 [3]: 0.047 µM; Activity [4]: inactive; EC50 [6]: 0.36 µM; Activity [8]: inactive; Activity [9]: inactive; Activity [19]: Active; Activity [21]: Active; Activity [24]: inactive; Activity [28]: inactive
CC(=O)O[C@@]12C[C@@H](C)[C@@]3(O)[C@@H](C=C(CO)C[C@]4(O)C(=O)C(C)=C[C@@H]34)[C@@H]1C2(C)C [PROSTRATIN]	1.06%	> 100 µM	12.7%	8.66%	7.83%	29.9%	37.7%	inactive	14.1%	15.6%	0.307%	> 100 µM	1.47%	14%	inactive	> 100 µM	13.7%	inactive	34.7%	15.2%	Activity [30]: Non-Toxic; Activity [31]: Non-Toxic
C[C@H](CCC(=O)O)C[C@H](C)C[C@H](C)C(=O)/C=C(\O)[C@H](C)C[C@H](C)C/C=C/[C@@H](C)[C@@H](O)[C@@H](C)[C@@H](O)C[C@@H]1CC[C@@](C)([C@H]2CC[C@@](C)([C@@H](C)O)O2)O1																					Activity [32]: Active
